Measurements published in ChEMBL document CHEMBL1221338, “New antitumoral agents I: In vitro anticancer activity and in vivo acute toxicity of synthetic 1,5-bis(4-hydroxy-3-methoxyphenyl)-1,4-pentadien-3-one and derivatives” (Bioorg Med Chem, 2010).

Experiments:
UACC-62 = test: Antitumor activity against human UACC62 cells after 48 hrs by SRB assay; assay type: functional, cell-based; conditions: UACC-62, 48 h
In short: (§1)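 Human tumor lines in medium with 5% FBS and gentamicin, exposed in 96-well plates to four concentrations given in DMSO for 48 h at 37 °C, 5% CO₂. Cells fixed with trichloroacetic acid (added as 50% solution) for 30 min at 4 °C, washed, dried, stained with sulphorhodamine B. Protein content read at 540 nm.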

MCF7 = test: Antitumor activity against human MCF7 cells after 48 hrs by SRB assay; assay type: functional, cell-based; conditions: MCF7, 48 h; in short: as §1
[1] = Antitumor activity against human NCI/ADR cells after 48 hrs by SRB assay; assay type: functional, cell-based; conditions: NCI/ADR-RES; in short: as §1
[2] = Antitumor activity against human 786-O cells after 48 hrs by SRB assay; assay type: functional, cell-based; conditions: 786-0, 48 h; in short: as §1
NCI-H460 = test: Antitumor activity against human NCI-H460 cells after 48 hrs by SRB assay; assay type: functional, cell-based; conditions: NCI-H460, 48 h; in short: as §1
K562 = test: Antitumor activity against human K562 cells after 48 hrs by SRB assay; assay type: functional, cell-based; conditions: K562, 48 h; in short: as §1
PC-3 = test: Antitumor activity against human PC3 cells after 48 hrs by SRB assay; assay type: functional, cell-based; conditions: PC-3, 48 h; in short: as §1
OVCAR-3 = test: Antitumor activity against human OVCAR-3 cells after 48 hrs by SRB assay; assay type: functional, cell-based; conditions: OVCAR-3, 48 h; in short: as §1
HT-29 = test: Antitumor activity against human HT-29 cells after 48 hrs by SRB assay; assay type: functional, cell-based; conditions: HT-29, 48 h; in short: as §1
B16-F10 = test: Antiproliferative activity against mouse B16F10 cells after 24 hrs by MTT assay; assay type: functional, cell-based; conditions: B16-F10, 24 h
In short: (§2)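 Murine tumor cells grown to confluence, then exposed for 24 h to a range of concentrations diluted in Miglyol 810, with a Miglyol-only diluent control. MTT (5 mg/ml stock) added for 3 h at 37 °C, 5% CO₂. Plates centrifuged, supernatant removed, formazan dissolved in DMSO, absorbance read at 540 nm.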

L1210 = test: Antiproliferative activity against mouse L1210 cells after 24 hrs by MTT assay; assay type: functional, cell-based; conditions: L1210, 24 h; in short: as §2
[3] = Antiproliferative activity against mouse macrophages after 24 hrs by MTT assay; assay type: cell-based; conditions: Macrophage
In short: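 Peritoneal macrophages lavaged from anesthetized normal Balb-C mice with heparinized saline. Cells pelleted, resuspended in RPMI-1640 with 10% FBS at 10⁶/ml, plated, and exposed for 24 h to compound dilutions in Miglyol 810, with a diluent control. MTT (5 mg/ml stock) for 3 h at 37 °C, formazan dissolved in DMSO, read at 540 nm.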

[4] = Toxicity in Swiss albino mouse for 14 days; assay type: organism-based; conditions: in vivo
In short: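 Male albino Swiss mice (~25 g; 20 animals split equally into treated and control groups), acclimatised at least 7 days and fasted 12 h. Single intraperitoneal dose of 1, 2.5 or 5 g/kg body weight. Deaths and signs of toxicity observed for at least 14 days. LD50 by Litchfield and Wilcoxon's method; OECD425 protocol.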

SMILES	IC50 (UACC-62) [µM]	IC50 (MCF7) [µM]	IC50 [1] [µM]	IC50 [2] [µM]	IC50 (NCI-H460) [µM]	IC50 (K562) [µM]	IC50 (PC-3) [µM]	IC50 (OVCAR-3) [µM]	IC50 (HT-29) [µM]	IC50 (B16-F10) [µM]	IC50 (L1210) [µM]	IC50 [3] [µM]	LD50 at 336 h [4] [mg/kg]
COc1cc(/C=C/C(=O)/C=C/c2ccc(OCC=C(C)C)c(OC)c2)ccc1OCC=C(C)C	30.6	18.2	7.22	7.87	34.1	4.8	60.5	30.3	4.04	–	–	–	–
COc1cc(/C=C/C(/C=C/c2ccc(O)c(OC)c2)=C(C#N)C#N)ccc1O	3.34	5.24	2.97	7.14	6.89	7.59	4.25	115	3.37	–	–	–	–
COc1cc(/C=C/C(=O)/C=C/c2ccc(O)c(OC)c2)ccc1O	0.09	0.12	0.83	1.99	1.53	1.84	1.25	2.2	2.3	21.5	56.1	51.8	8540
COc1ccc(/C=C/C(=O)/C=C/c2ccc(OC)c(OC)c2)cc1OC	2.12	2	2.37	3.36	1.86	1.83	2.32	2.32	2.43	–	–	–	–
COc1cc(/C=C/C(=O)/C=C/c2ccc(OC(C)=O)c(OC)c2)ccc1OC(C)=O	4.31	1.09	3.12	0.66	1.7	1.41	0.95	1.39	1.48	220	246	275	3680
